Test results as given in ChEMBL document CHEMBL1795311, “Synthesis, antiproliferative activity, and mechanism of action of a series of 2-{[(2E)-3-phenylprop-2-enoyl]amino}benzamides” (Eur J Med Chem, 2011).

Columns and labels:
M14 = assay: Growth inhibition of human M14 cells after 48 hrs by SRB assay; format: functional; conditions: M14, 48 h
Summary of the method: (§1)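 NCI DTP panel cells grown in RPMI 1640 with 5% FBS and 2 mM L-glutamine, preincubated 24 h, then given five concentrations (10-fold or ½-log dilutions from DMSO stock) for 48 h at 37 °C. Cells fixed with TCA, stained with SRB, absorbance read at 515 nm, with time-zero plates as reference.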

UACC-257 = assay: Growth inhibition of human UACC257 cells after 48 hrs by SRB assay; format: functional; conditions: UACC-257, 48 h
Summary of the method: (§2)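 Run by the NCI Developmental Therapeutics Program: cells in RPMI 1640 with 5% FBS and 2 mM L-glutamine, plated at 5000–40,000 cells/well and grown 24 h before dosing. Drug (DMSO stock) given at five concentrations for 48 h at 37 °C, 5% CO2. Adherent cells fixed with cold TCA, stained with 0.4% SRB and read at 515 nm. GI50, TGI and LC50 taken from the time-zero, control and treated absorbances.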

A549 = assay: Growth inhibition of human A549 cells after 48 hrs by SRB assay; format: functional; conditions: A549, 48 h; summary of the method: as §1
RPMI-8226 = assay: Growth inhibition of human RPMI8226 cells after 48 hrs by SRB assay; format: functional; conditions: RPMI-8226, 48 h; summary of the method: as §1
HCC 2998 = assay: Growth inhibition of human HCC2998 cells after 48 hrs by SRB assay; format: functional; conditions: HCC 2998, 48 h; summary of the method: as §1
MDA-MB-435 = assay: Growth inhibition of human MDA-MB-435 cells after 48 hrs by SRB assay; format: functional; conditions: MDA-MB-435, 48 h; summary of the method: as §1
IGROV-1 = assay: Growth inhibition of human IGROV1 cells after 48 hrs by SRB assay; format: functional; conditions: IGROV-1, 48 h; summary of the method: as §1
UO-31 = assay: Growth inhibition of human UO31 cells after 48 hrs by SRB assay; format: functional; conditions: UO-31, 48 h; summary of the method: as §2
RXF 393 = assay: Growth inhibition of human RXF393 cells after 48 hrs by SRB assay; format: functional; conditions: RXF 393, 48 h; summary of the method: as §1
PC-3 = assay: Growth inhibition of human PC3 cells after 48 hrs by SRB assay; format: functional; conditions: PC-3, 48 h; summary of the method: as §1
A498 = assay: Growth inhibition of human A498 cells after 48 hrs by SRB assay; format: functional; conditions: A498, 48 h; summary of the method: as §1
UACC-62 = assay: Growth inhibition of human UACC62 cells after 48 hrs by SRB assay; format: functional; conditions: UACC-62, 48 h; summary of the method: as §2
K562 [1] = assay: Antiproliferative activity against human K562 cells at 10 uM after 48 hrs by trypan blue assay; format: functional; conditions: K562, 48 h, read-out: GI
SNB-75 = assay: Growth inhibition of human SNB75 cells after 48 hrs by SRB assay; format: functional; conditions: SNB-75, 48 h; summary of the method: as §2
SK-MEL-5 = assay: Growth inhibition of human SK-MEL-5 cells after 48 hrs by SRB assay; format: functional; conditions: SK-MEL-5, 48 h; summary of the method: as §2
SNB-19 = assay: Growth inhibition of human SNB19 cells after 48 hrs by SRB assay; format: functional; conditions: SNB-19, 48 h; summary of the method: as §2
U-251 = assay: Growth inhibition of human U251 cells after 48 hrs by SRB assay; format: functional; conditions: U-251, 48 h; summary of the method: as §2
K562 [2] = assay: Growth inhibition of human K562 cells after 48 hrs by trypan blue assay; format: functional, cell-based; conditions: K562, 48 h
COLO 205 = assay: Growth inhibition of human COLO205 cells after 48 hrs by SRB assay; format: functional; conditions: COLO 205, 48 h; summary of the method: as §1
NCI-H23 = assay: Growth inhibition of human NCI-H23 cells after 48 hrs by SRB assay; format: functional; conditions: NCI-H23, 48 h; summary of the method: as §1
OVCAR-3 = assay: Growth inhibition of human OVCAR3 cells after 48 hrs by SRB assay; format: functional; conditions: OVCAR-3, 48 h; summary of the method: as §1
CCRF-CEM = assay: Growth inhibition of human CCRF-CEM cells after 48 hrs by SRB assay; format: functional; summary of the method: as §1
SF-268 = assay: Growth inhibition of human SF268 cells after 48 hrs by SRB assay; format: functional; conditions: SF-268, 48 h; summary of the method: as §1
ACHN = assay: Growth inhibition of human ACHN cells after 48 hrs by SRB assay; format: functional; summary of the method: as §1
NCI/ADR-RES = assay: Growth inhibition of human NCI/ADR-RES cells after 48 hrs by SRB assay; format: functional; summary of the method: as §1
SK-MEL-2 = assay: Growth inhibition of human SK-MEL-2 cells after 48 hrs by SRB assay; format: functional; conditions: SK-MEL-2, 48 h; summary of the method: as §2
NCI-H460 = assay: Growth inhibition of human NCI-H460 cells after 48 hrs by SRB assay; format: functional; conditions: NCI-H460, 48 h; summary of the method: as §1
SN12C = assay: Growth inhibition of human SN12C cells after 48 hrs by SRB assay; format: functional; summary of the method: as §2
NCI-H522 = assay: Growth inhibition of human NCI-H522 cells after 48 hrs by SRB assay; format: functional; conditions: NCI-H522, 48 h; summary of the method: as §1
HCT-116 = assay: Growth inhibition of human HCT116 cells after 48 hrs by SRB assay; format: functional; conditions: HCT-116, 48 h; summary of the method: as §1
NCI-H226 = assay: Growth inhibition of human NCI-H226 cells after 48 hrs by SRB assay; format: functional; conditions: NCI-H226, 48 h; summary of the method: as §1
BT-549 = assay: Growth inhibition of human BT549 cells after 48 hrs by SRB assay; format: functional; conditions: BT-549, 48 h; summary of the method: as §1
OVCAR-4 = assay: Growth inhibition of human OVCAR4 cells after 48 hrs by SRB assay; format: functional; conditions: OVCAR-4, 48 h; summary of the method: as §1
LOX IMVI = assay: Growth inhibition of human LOXIMVI cells after 48 hrs by SRB assay; format: functional; summary of the method: as §1
MDA-MB-468 = assay: Growth inhibition of human MDA-MB-468 cells after 48 hrs by SRB assay; format: functional; conditions: MDA-MB-468, 48 h; summary of the method: as §1
T47D = assay: Growth inhibition of human T47D cells after 48 hrs by SRB assay; format: functional; summary of the method: as §2
K562 [3] = assay: Growth inhibition of human K562 cells after 48 hrs by SRB assay; format: functional; conditions: K562, 48 h; summary of the method: as §1
MCF7 = assay: Growth inhibition of human MCF7 cells after 48 hrs by SRB assay; format: functional; conditions: MCF7, 48 h; summary of the method: as §1
HCT-15 = assay: Growth inhibition of human HCT15 cells after 48 hrs by SRB assay; format: functional; conditions: HCT-15, 48 h; summary of the method: as §1
HOP-62 = assay: Growth inhibition of human HOP62 cells after 48 hrs by SRB assay; format: functional; conditions: HOP-62, 48 h; summary of the method: as §1
[4] = Growth inhibition of human Hs 578T cells after 48 hrs by SRB assay; format: functional; summary of the method: as §1
SK-OV-3 = assay: Growth inhibition of human SKOV3 cells after 48 hrs by SRB assay; format: functional; conditions: SK-OV-3, 48 h; summary of the method: as §2
OVCAR-5 = assay: Growth inhibition of human OVCAR5 cells after 48 hrs by SRB assay; format: functional; conditions: OVCAR-5, 48 h; summary of the method: as §1
SF-295 = assay: Growth inhibition of human SF295 cells after 48 hrs by SRB assay; format: functional; conditions: SF-295, 48 h; summary of the method: as §1
HT-29 = assay: Growth inhibition of human HT-29 cells after 48 hrs by SRB assay; format: functional; conditions: HT-29, 48 h; summary of the method: as §1
786-0 = assay: Growth inhibition of human 786-0 cells after 48 hrs by SRB assay; format: functional; conditions: 786-0, 48 h; summary of the method: as §1
TK-10 = assay: Growth inhibition of human TK10 cells after 48 hrs by SRB assay; format: functional; conditions: TK-10, 48 h; summary of the method: as §2
EKVX = assay: Growth inhibition of human EKVX cells after 48 hrs by SRB assay; format: functional; summary of the method: as §1
SW-620 = assay: Growth inhibition of human SW620 cells after 48 hrs by SRB assay; format: functional; conditions: SW-620, 48 h; summary of the method: as §2
MDA-MB-231 = assay: Growth inhibition of human MDA-MB-231 cells after 48 hrs by SRB assay; format: functional; conditions: MDA-MB-231, 48 h; summary of the method: as §1
HOP-92 = assay: Growth inhibition of human HOP92 cells after 48 hrs by SRB assay; format: functional; conditions: HOP-92, 48 h; summary of the method: as §1
KM12 = assay: Growth inhibition of human KM12 cells after 48 hrs by SRB assay; format: functional; conditions: KM12, 48 h; summary of the method: as §1
HL-60 = assay: Growth inhibition of human HL60 cells after 48 hrs by SRB assay; format: functional; conditions: HL-60, 48 h; summary of the method: as §1
MOLT-4 = assay: Growth inhibition of human MOLT4 cells after 48 hrs by SRB assay; format: functional; conditions: MOLT-4, 48 h; summary of the method: as §1
DU-145 = assay: Growth inhibition of human DU145 cells after 48 hrs by SRB assay; format: functional; conditions: DU-145, 48 h; summary of the method: as §1
SF-539 = assay: Growth inhibition of human SF539 cells after 48 hrs by SRB assay; format: functional; conditions: SF-539, 48 h; summary of the method: as §1
CAKI-1 = assay: Growth inhibition of human Caki1 cells after 48 hrs by SRB assay; format: functional; conditions: CAKI-1, 48 h; summary of the method: as §1

GI50 (A549): 1870 nM | GI50 (RPMI-8226): 772 nM | GI50 (HCC 2998): 984 nM | GI50 (MDA-MB-435): 234 nM | GI50 (PC-3): 832 nM | GI50 (SK-MEL-5): 367 nM | GI50 (U-251): 663 nM | IC50 (K562 [2]): 1200 nM | GI50 (COLO 205): 797 nM | GI50 (NCI-H23): 1390 nM | GI50 (OVCAR-3): 294 nM | GI50 (CCRF-CEM): 484 nM | GI50 (ACHN): 9860 nM | GI50 (SK-MEL-2): 678 nM | GI50 (NCI-H460): 479 nM | GI50 (NCI-H522): 459 nM | GI50 (HCT-116): 509 nM | GI50 (NCI-H226): 1140 nM | GI50 (BT-549): 816 nM | GI50 (OVCAR-4): 2370 nM | GI50 (MDA-MB-468): 377 nM | GI50 (T47D): 19900 nM | GI50 (K562 [3]): 370 nM | GI50 (MCF7): 401 nM | GI50 (HCT-15): 987 nM | GI50 (SK-OV-3): 539 nM | GI50 (OVCAR-5): 4020 nM | GI50 (HT-29): 376 nM | GI50 (786-0): 937 nM | GI50 (SW-620): 605 nM | GI50 (MDA-MB-231): 1410 nM | GI50 (HL-60): 165 nM | GI50 (MOLT-4): 1420 nM | GI50 (DU-145): 1280 nM
SMILES: NC(=O)c1cc(I)ccc1NC(=O)/C=C/c1ccccc1Cl
GI50 (M14): 698 nM | GI50 (UACC-257): 38700 nM | GI50 (IGROV-1): 352 nM | GI50 (UO-31): 1630 nM | GI50 (RXF 393): 425 nM | GI50 (A498): 880 nM | GI50 (UACC-62): 388 nM | inhibition of growth at 10 µM (K562 [1]): 74.1% | GI50 (SNB-75): 1220 nM | GI50 (SNB-19): 1410 nM | GI50 (SF-268): 778 nM | GI50 (NCI/ADR-RES): 719 nM | GI50 (SN12C): 1550 nM | GI50 (LOX IMVI): 4210 nM | GI50 (HOP-62): 2300 nM | GI50 [4]: 362 nM | GI50 (SF-295): 415 nM | GI50 (TK-10): 26700 nM | GI50 (EKVX): 1000 nM | GI50 (HOP-92): 13200 nM | GI50 (KM12): 533 nM | GI50 (SF-539): 444 nM | GI50 (CAKI-1): 637 nM
